Source: ChEMBL document CHEMBL3992510, “Urea Derivatives of 2-Aryl-benzothiazol-5-amines: A New Class of Potential Drugs for Human African Trypanosomiasis” (J Med Chem, 2017)

Experiments:
Liver [1] = test: Half life in human liver microsomes at 1.5 uM in presence of NADPH by liquid chromatography/tandem mass spectrometric analysis; assay type: ADME, microsome
Liver [2] = test: Half life in mouse liver microsomes at 1.5 uM in presence of NADPH by liquid chromatography/tandem mass spectrometric analysis; assay type: ADME, microsome
HepG2 = test: Cytotoxicity against human HepG2 cells assessed as growth inhibition after 48 hrs by Alamar blue assay; assay type: cell-based; details: for EC50: Homo sapiens, HepG2, 48 h; for EC90: human, hepg2, 48 h
Summary of the method: (§1)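 CRL-8155 lymphoblasts or HepG2 hepatocellular carcinoma cells are exposed 48 h to serial compound dilutions in quadruplicate. Growth is read with Alamar Blue, and 50% and 90% inhibitory concentrations come from nonlinear regression. Quinacrine is the control.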

[3] = Selectivity index, ratio of EC50 for human CRL8155 cells to EC50 for Trypanosoma brucei brucei BF427; assay type: toxicity; details: read-out: Ratio EC50
[4] = test system: Trypanosoma brucei brucei; test: Antitrypanosomal activity against Trypanosoma brucei brucei BF427 assessed as growth inhibition measured after 48 hrs by Alamar blue assay; assay type: functional; details: BF427, 48 h
Summary of the method: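 Bloodstream-form parasites in HMI-9 medium are exposed to serial compound dilutions in triplicate. Viability is read with Alamar Blue at 48 h. EC50 and EC90 come from nonlinear regression. Pentamidine isethionate is the control.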

[5] = Selectivity index, ratio of EC50 for human HepG2 cells to EC50 for Trypanosoma brucei brucei BF427; assay type: toxicity; details: read-out: Ratio EC50
[6] = Cytotoxicity against human CRL8155 cells assessed as growth inhibition after 48 hrs by Alamar blue assay; assay type: cell-based; details: for EC50: Homo sapiens, CRL8155, 48 h; for EC90: human, crl8155, 48 h; summary of the method: as §1
[7] = Drug level in mouse plasma at 5 mg/kg, ip administered as single dose measured at 1 hr post dose by liquid chromatography/tandem mass spectrometric analysis; assay type: ADME, organism-based
Summary of the method: (§2)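 Single ip dose of 5 mg/kg in 5% DMSO/7% Tween 80/3% EtOH in 0.9% saline, three mice per compound (six for one compound). At 1 h, plasma is separated by centrifugation and brain homogenized in acetonitrile. Both are quantified by LC-MS/MS, with brain corrected for 3% v/w blood. Brain/plasma ratio is reported as mean ± SEM.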

[8] = Drug level in mouse brain at 5 mg/kg, ip administered as single dose measured at 1 hr post dose by liquid chromatography/tandem mass spectrometric analysis; assay type: ADME, organism-based; details: read-out: Drug uptake; summary of the method: as §2

SMILES | t1/2 (Liver [1]) [min] | t1/2 (Liver [2]) [min] | EC50 (HepG2) [µM] | EC90 (HepG2) [µM] | selectivity ratio [3] | EC50 [4] [µM] | EC90 [4] [µM] | selectivity ratio [5] | EC50 [6] [µM] | EC90 [6] [µM] | concentration at 1 h [7] [nM] | concentration at 1 h [8] [nM]
C[C@]12CC[C@H]3[C@@H](CCC4=CC(=O)CC[C@@]43C)[C@@H]1CC[C@@H]2O [TESTOSTERONE] | 22.7 | 5.26 | – | – | – | – | – | – | – | – | – | –
N=C(N)c1ccc(OCCCCCOc2ccc(C(=N)N)cc2)cc1 | – | – | > 100 | > 100 | > 43200 | 0.00105 | 0.00354 | > 93000 | 45.4 | > 100 | – | –
Cc1nc2cc(NC(=O)N3CCCC3)ccc2s1 | – | – | – | – | – | > 20 | > 20 | – | – | – | – | –
O=C(Nc1nc2cc(-c3ccc(F)c(F)c3)ccc2s1)N1CCC(F)C1 (centres undefined) | – | – | – | – | – | 2.64 | 5.28 | – | – | – | – | –
O=C(Nc1ccc2sc(-c3ccc(F)cc3)nc2c1)N1CCCCC1 | – | – | > 50 | > 50 | > 117 | 0.427 | 0.737 | > 117 | > 50 | > 50 | – | –
O=C(Nc1ccc2sc(-c3ccc(F)cc3)nc2c1)N1CCCC1 | – | – | > 50 | > 50 | > 133 | 0.375 | 0.895 | > 133 | > 50 | > 50 | – | –
O=C(NCCc1nc(-c2ccccc2)cs1)N1CCCCCC1 | – | – | – | – | – | 0.11 | 0.236 | – | – | – | – | –
O=C(Nc1ccc2sc(-c3cccc(F)c3)nc2c1)N1CCCC1 | 37 | 12 | > 50 | > 50 | > 316 | 0.158 | 0.391 | > 316 | > 50 | > 50 | 2220 | 2280
O=C(Nc1ccc2oc(-c3ccccc3)nc2c1)c1ccccc1 | 60 | 17 | – | – | – | > 10 | > 10 | – | – | – | – | –
O=C(Nc1ccc2sc(-c3ccccc3F)nc2c1)N1CCCC1 | – | – | > 50 | > 50 | > 51 | 0.983 | 1.24 | > 51 | > 50 | > 50 | – | –
O=C(Nc1ccc2sc(-c3ccccc3)nc2c1)c1cscn1 | – | – | – | – | – | > 10 | > 10 | – | – | – | – | –
O=C(Nc1ccc2sc(-c3ccc(F)c(F)c3)nc2c1)N1CC[C@@H](F)C1 | – | – | > 50 | – | > 153 | 0.326 | 0.491 | > 153 | > 50 | > 50 | 1200 | 6350
CC(C)(Cc1csc(-c2ccccc2)n1)NC(=O)N1CCCC1 | – | – | – | – | – | > 10 | > 10 | – | – | – | – | –
O=C(Nc1ccc2sc(-c3ccc(F)c(F)c3)nc2c1)N1CCC(O)C1 (centres undefined) | – | – | – | – | – | 7.68 | 13.6 | – | – | – | – | –
CC(C)(CNC(=O)c1ccccc1)c1nc(-c2ccccc2)cs1 | – | – | – | – | – | > 10 | > 10 | – | – | – | – | –
O=C(Nc1ccc2sc(-c3ccc(F)c(F)c3)nc2c1)N1CCCCC1 | – | – | > 50 | > 50 | > 224 | 0.223 | 0.282 | > 224 | > 50 | > 50 | 2520 | 1290
O=C(Nc1ccc2sc(-c3cccc(F)c3)nc2c1)c1ccccc1 | – | – | – | – | – | 1.78 | 3.62 | – | – | – | – | –
CN1CCN(C(=O)Nc2ccc3sc(-c4cccc(F)c4)nc3c2)CC1 | – | – | – | – | – | 3.15 | 7.55 | – | – | – | – | –
O=C(Nc1ccc2sc(-c3ccccc3F)nc2c1)N1CCCCC1 | – | – | > 50 | > 50 | > 53 | 0.935 | 1.14 | > 53 | > 50 | > 50 | – | –
O=C(NCCc1nc(-c2cccc(F)c2)cs1)N1CCc2ccccc2C1 | – | – | – | – | – | 9.76 | 13.8 | – | – | – | – | –
CCN(CC)CCCC(C)Nc1c2ccc(Cl)cc2nc2ccc(OC)cc12 (centres undefined) [QUINACRINE] | – | – | 10.4 | 18.2 | – | – | – | – | 4.23 | 9.94 | – | –
CC(C)(Cc1nc(-c2cccc(F)c2)cs1)NC(=O)c1ccccc1 | – | – | – | – | – | > 10 | > 10 | – | – | – | – | –
O=C(Nc1ccc2[nH]c(-c3ccccc3)nc2c1)c1ccccc1 | – | – | – | – | – | > 10 | > 10 | – | – | – | – | –
CC(C)(Cc1csc(-c2ccccc2)n1)NC(=O)N1CCCCCC1 | – | – | – | – | – | > 10 | > 10 | – | – | – | – | –
O=C(Nc1ccc2sc(-c3ccc(F)c(F)c3)nc2c1)N1CCC(F)CC1 | – | – | > 50 | > 50 | > 147 | 0.341 | 0.596 | > 147 | > 50 | > 50 | 2510 | 2520
O=C(Nc1ccc2nc(-c3ccc(F)c(F)c3)sc2c1)N1CCC(F)C1 (centres undefined) | – | – | – | – | – | > 20 | > 20 | – | – | – | – | –
